The source of these data is PMC2606940 (The Journal of General Physiology, 2009).

SMILES strings stand for the structures. Numbering of substitutions follows the chain as printed. Where two headings read alike, the source gives them in different places.

Holding throughout (type): cell-based
In one assay the target is T1, CLC-0 E166A mutant (Torpedo marmorata, UniProt P21564, C212S/E166A).
T1 sequence (P21564 1-805 E166A/C212S): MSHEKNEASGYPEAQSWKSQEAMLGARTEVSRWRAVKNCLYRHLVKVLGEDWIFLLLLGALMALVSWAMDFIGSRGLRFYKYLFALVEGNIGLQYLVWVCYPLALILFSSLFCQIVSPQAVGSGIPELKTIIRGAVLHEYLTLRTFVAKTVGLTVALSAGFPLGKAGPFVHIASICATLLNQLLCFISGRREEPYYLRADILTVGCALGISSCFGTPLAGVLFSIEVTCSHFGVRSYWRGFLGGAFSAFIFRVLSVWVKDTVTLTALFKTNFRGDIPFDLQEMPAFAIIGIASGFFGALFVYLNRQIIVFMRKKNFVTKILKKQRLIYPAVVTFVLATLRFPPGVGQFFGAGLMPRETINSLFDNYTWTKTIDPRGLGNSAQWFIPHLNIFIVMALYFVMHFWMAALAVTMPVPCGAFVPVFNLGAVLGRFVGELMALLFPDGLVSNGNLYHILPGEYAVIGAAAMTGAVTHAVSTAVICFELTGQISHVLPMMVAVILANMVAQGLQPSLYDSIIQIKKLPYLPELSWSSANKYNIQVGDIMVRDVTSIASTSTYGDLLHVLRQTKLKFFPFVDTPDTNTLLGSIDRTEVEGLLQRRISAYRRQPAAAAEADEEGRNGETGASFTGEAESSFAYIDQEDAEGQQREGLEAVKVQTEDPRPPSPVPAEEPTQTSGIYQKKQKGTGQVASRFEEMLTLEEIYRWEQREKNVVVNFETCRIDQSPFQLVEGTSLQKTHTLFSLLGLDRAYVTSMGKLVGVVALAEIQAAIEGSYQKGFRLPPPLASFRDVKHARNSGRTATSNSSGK
Kind of assay: Single-channel recordings, channels expressed in Xenopus oocytes. The settings on record: 0.1 mM CPA cytoplasmic side; −100 mV. Put shortly:
(§1)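 Single channels were expressed in Xenopus oocytes from cRNA made from a pBluescript construct. Currents were recorded at −100 mV with cytoplasmic CPA at 100 μM, filtered at 200 Hz (four-pole Bessel) and digitized at 1 kHz. Average dwell time of nonconducting events was analysed from the single-channel traces.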

The target in assay [1] is T2, CLC-0 E166C/K519M mutant (E127/K519M) (Torpedo marmorata, UniProt P21564, C212S/E166C/K519M).
T2 sequence (P21564 1-805 E166C/C212S/K519M): T1 sequence (P21564 1-805 E166A/C212S) with A166C, K519M
To be noted: for IC50: read-out: Apparent affinity (K1/2). The method, boiled down: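 CLC-0 mutants in the C212S background were transfected into HEK293 cells with lipofectamine and recorded 1–3 d later as excised inside-out patches. Both sides held 130 mM NaCl, 5 mM MgCl2, 10 mM HEPES and 1 mM EGTA, pH 7.4. CPA was perfused continuously onto the cytoplasmic face. Steady-state current over the last 10 ms was normalized to bracketing blocker-free controls and fitted to a Langmuir function for K1/2. Values are mean ± SEM of ~4–6 patches.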

The next assay has as its target T3, CLC-0 E166Q mutant (Torpedo marmorata, UniProt P21564, C212S/E166Q).
T3 sequence (P21564 1-805 E166Q/C212S): T1 sequence (P21564 1-805 E166A/C212S) with A166Q
Kind of assay: Single-channel recordings, channels expressed in Xenopus oocytes. The settings on record: 0.1 mM CPA; −100 mV. The method, boiled down:
as §1

On to `O=C(O)COc1ccc(Cl)cc1` [CPA, p-chlorophenoxy acetate], for which, at CLC-0 E166A mutant, the “averaged time of nonconducting (blocked) events” value was about 55 ms. Moreover, the IC50 came to 378 ± 7 µM in assay [1] (−40 mV); 271 ± 5 µM in assay [1] (−60 mV); 194 ± 4 µM in assay [1] (−80 mV); 141 ± 5 µM in assay [1] (−100 mV); 98 ± 4 µM in assay [1] (−120 mV); 69 ± 4 µM in assay [1] (−140 mV). The IC50 in assay [1] (−160 mV) came out at 51 ± 4 µM. Besides, the apparent koff in assay [1] (−160 mV) is 10.5 s⁻¹. The apparent kon in assay [1] (−160 mV) is 170000 M⁻¹ s⁻¹. The “long blocked state in single-channel trace” value at CLC-0 E166Q mutant is on record as “absent”.
